IDH1 R132H inh: blocks human IDH1 R132H reductase activity. AID 624101. inhibition, % at 10 µM. O75874. hit rate 0.18% among 70,000. diaphorase/resazurin fluorescence, 60 min; in the data active = inhibition above about 34%; inconclusive = no clear call, values can overlap the other calls; inactive = below about 11%;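 note: 0% = DMSO and 100% = no enzyme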
Target sequence (O75874 whole entry R132H): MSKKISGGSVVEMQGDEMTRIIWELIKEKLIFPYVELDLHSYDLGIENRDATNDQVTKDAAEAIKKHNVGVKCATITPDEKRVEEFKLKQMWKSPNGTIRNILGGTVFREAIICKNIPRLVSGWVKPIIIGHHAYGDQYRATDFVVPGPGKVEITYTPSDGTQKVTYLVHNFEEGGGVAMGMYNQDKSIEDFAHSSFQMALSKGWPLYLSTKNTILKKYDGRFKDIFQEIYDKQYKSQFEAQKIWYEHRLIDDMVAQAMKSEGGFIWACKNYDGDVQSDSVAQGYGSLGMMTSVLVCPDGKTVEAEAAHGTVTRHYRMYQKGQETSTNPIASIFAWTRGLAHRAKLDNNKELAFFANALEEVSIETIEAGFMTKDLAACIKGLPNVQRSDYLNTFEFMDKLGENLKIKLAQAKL
KDM4C inh: blocks human GASC-1 (KDM4C) demethylase activity; Q9H3R0; GST-KDM4C 2-372, H3K9me3 peptide, LANCE TR-FRET; inhibition, % at 12.5 µM; hit rate 0.15% among 96,000;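 active = mean replicate inhibition above about 25%, with at least 55% of replicates also reaching it, limit read from the data, passing the limit was not always enough; inconclusive = only one of those two conditions met; inactive = neither condition met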
Target sequence (Q9H3R0 2-372 limits assumed): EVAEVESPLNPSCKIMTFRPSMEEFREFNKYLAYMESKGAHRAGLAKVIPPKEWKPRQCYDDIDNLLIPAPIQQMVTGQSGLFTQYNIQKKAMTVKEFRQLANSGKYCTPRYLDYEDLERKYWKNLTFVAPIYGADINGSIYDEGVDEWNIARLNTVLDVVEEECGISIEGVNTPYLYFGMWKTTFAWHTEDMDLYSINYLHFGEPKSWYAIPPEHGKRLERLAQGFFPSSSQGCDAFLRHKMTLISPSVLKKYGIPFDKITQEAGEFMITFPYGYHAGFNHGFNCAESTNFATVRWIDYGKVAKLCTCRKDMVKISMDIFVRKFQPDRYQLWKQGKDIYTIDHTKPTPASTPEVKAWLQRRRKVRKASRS
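Test system: N-terminal GST-fused human GASC-1 (KDM4C) fragment, residues 2-372; quantity: GASC-1 enzyme at 10 nM final in reaction; dosing: single dose; schedule: 30 min demethylation and 1 h detection at room temperature; signal: LANCE TR-FRET, excitation 340 nm, emissions 618 and 671 nm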
T cruzi growth-1: inhibitors of T. cruzi proliferation | T. cruzi beta-gal in NIH3T3, GalScreen luminescence, 90 h | inhibition, % at 8.34 µM | hit rate 5.9% among 77,000;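 active = mean inhibition above about 93%, with at least 55% of replicates each passing it, limit read from the data, passing the limit was not always enough; inconclusive = only one of those two conditions holds; inactive = neither condition holds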
T cruzi growth-2: Trypanosoma cruzi proliferation inhibition; hit rate 72% among 5,600; AID 651739; inhibition, % at 8.35 µM; T. cruzi beta-gal in NIH3T3, GalScreen luminescence, 90 h; shares compounds with T cruzi growth-1;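 active = mean replicate inhibition above about 95% and at least 55% of replicates individually reaching it, limit read from the data; inconclusive = only one of the two criteria is met; inactive = neither criterion is met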
T cruzi growth-3: inhibitors of T. cruzi proliferation. shares compounds with T cruzi growth-1. hit rate 21% among 5,600. T. cruzi beta-gal in NIH3T3, GalScreen luminescence, 90 h. inhibition, % at 2.09 µM;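 active = mean inhibition above about 95%, with at least 55% of replicates also reaching it, limit read from the data; inconclusive = meets just one of the two conditions; inactive = meets neither condition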;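 note: plate controls were neutral control median for no effect and positive control median for full effect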
3T3 cytotox: NIH/3T3 (mouse) viability loss | shares compounds with T cruzi growth-1 | NIH/3T3 viability, CellTiter-Glo ATP luminescence, 90 h | cytotoxicity (signal decrease), % at 8.35 µM | hit rate 14% among 5,600 | AID 651742;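 active = mean signal decrease across replicates above about 35% based on untreated-well scatter, with enough replicates individually passing, limit read from the data; inconclusive = no rule stated though some were filed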;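 note: 0% = median of neutral control wells and 100% = median of positive control wells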
NIH3T3 tox 2: cytotoxicity in mouse NIH/3T3 fibroblasts; inhibition, % at 24.9 µM; shares compounds with T cruzi growth-1; AID 651744; hit rate 56% among 5,600; NIH/3T3 viability, CellTiter-Glo ATP luminescence, 90 h;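 active = mean loss of cell viability signal at or above a set limit, and enough replicates individually reaching it; inconclusive = meets only the mean limit or only the replicate share; inactive = meets neither condition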;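 note: 0% = median of neutral control wells and 100% = median of positive control wells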
* = called active by the depositor; ? = inconclusive; nt = not tested or not shown. This excerpt belongs to a sample that is enriched for hits.

SMILES | IDH1 R132H inh | KDM4C inh | T cruzi growth-1 | T cruzi growth-2 | T cruzi growth-3 | 3T3 cytotox | NIH3T3 tox 2
CS(=O)(=O)N(CC(=O)Nc1ccc(Br)cc1)c1ccc(Cl)c(C(F)(F)F)c1 | -0.4 | nt | nt | nt | nt | nt | nt
C[C@@H]1CCCCO[C@@H](CN(C)Cc2ccc(C(F)(F)F)cc2)[C@@H](C)CN([C@H](C)CO)C(=O)c2cc(NC(=O)Nc3ccc(C(F)(F)F)cc3)ccc2O1 | nt | 0.1 | 98.5* | 111.6* | 104.7* | 18.0 | 6.4
C[C@H](CO)N1C[C@H](C)[C@H](CN(C)C(=O)Nc2ccc(F)cc2)OCCCC[C@H](C)Oc2ccc(NC(=O)c3ccccc3)cc2C1=O | 0.4 | -1.9 | ? | 106.7* | 76.1 | -23.3 | 1.7
Cc1ccc(N(C(C)C(=O)NC2CC2)S(C)(=O)=O)cc1 (centres undefined) | -0.2 | nt | nt | nt | nt | nt | nt
C[C@H](CO)N1C[C@H](C)[C@@H](CN(C)S(=O)(=O)c2ccccc2)OCCCC[C@H](C)Oc2ccc(NC(=O)Nc3ccc(F)cc3)cc2C1=O | 0.9 | -1.3 | 108.7* | 106.4* | 58.6 | -2.7 | 14.0
Cc1ccc(-c2csc3ncnc(SCC(=O)c4ccc(F)cc4)c23)cc1 | 0.7 | nt | nt | nt | nt | nt | nt
C[C@H](CO)N1C[C@H](C)[C@@H](CN(C)Cc2ccncc2)Oc2ccc(NC(=O)c3ccncc3)cc2CC1=O | 1.0 | -1.1 | 9.6 | nt | nt | nt | nt
COc1ccccc1NC(=O)C1CC(=O)n2c(nc3ccccc32)N1 (centres undefined) | 0.4 | nt | nt | nt | nt | nt | nt
O=S(=O)(Cc1ccccc1)N1CCCCN2[C@H](CO)[C@@H](c3ccc(C#Cc4ccccc4)cc3)[C@H]2C1 | nt | 1.8 | 56.7 | nt | nt | nt | nt
C[C@@H]1CN([C@H](C)CO)C(=O)c2cc(NC(=O)c3ccncc3)ccc2O[C@@H](C)CCCCO[C@@H]1CN(C)S(=O)(=O)c1ccc(Cl)cc1 | nt | -1.1 | ? | 95.2* | 13.3 | 6.4 | 9.2
O=C(C[C@H]1CC[C@H]2[C@@H](COC[C@H](O)CN2Cc2cc(F)ccc2F)O1)N1CCc2ccccc2C1 | nt | 1.5 | 97.7* | 78.9 | 0.3 | -7.8 | 16.1
C[C@H]1CN([C@@H](C)CO)S(=O)(=O)c2ccc(-c3cccc(F)c3)cc2O[C@H]1CN(C)C(=O)c1cccc(F)c1 | -3.4 | -2.4 | 52.6 | nt | nt | nt | nt
Cc1cnnc(/N=C(\N)Nc2ccc(S(=O)(=O)Nc3nc(C)ccc3C)cc2)n1 | -1.3 | nt | nt | nt | nt | nt | nt
O=C(Nc1ccccc1C(=O)NC1CCCCC1)c1ccc(Cl)c(S(=O)(=O)N2CCOCC2)c1 | 0.1 | nt | nt | nt | nt | nt | nt
CCCC#Cc1ccc([C@@H]2[C@@H](CO)N(C(=O)C3CC3)[C@H]2C#N)cc1 | nt | 2.3 | 101.3* | 97.7* | 69.9 | -4.9 | 35.8*
COc1ccc(C(=O)CC2(O)C(=O)N(Cc3ccccc3Cl)c3ccc(Cl)cc32)cc1OC (centres undefined) | -0.2 | nt | nt | nt | nt | nt | nt
Cc1ccc(C)c(C(Nc2ccccn2)c2cc(Cl)c3cccnc3c2O)c1 (centres undefined) | 1.3 | nt | nt | nt | nt | nt | nt
COc1ccc(C(=O)On2c(-c3ccccc3)cc3ccccc32)cc1 | -0.5 | nt | nt | nt | nt | nt | nt
C[C@@H]1CN([C@H](C)CO)S(=O)(=O)c2ccc(/C=C/c3ccccc3)cc2O[C@@H]1CN(C)C(=O)NC1CCCC1 | nt | -0.7 | 82.1 | nt | nt | nt | nt
C[C@@H]1CN([C@@H](C)CO)S(=O)(=O)c2ccc(C#Cc3ccccc3F)cc2O[C@H]1CN(C)C | -0.1 | -2.7 | 21.0 | nt | nt | nt | nt
Cc1sc2ncnc(SCC(=O)Nc3ccccc3-c3ccccc3)c2c1C | -0.4 | nt | nt | nt | nt | nt | nt
C[C@@H]1CN([C@@H](C)CO)C(=O)c2cccc(NC(=O)c3cnccn3)c2O[C@H]1CN(C)Cc1ccc(Cl)c(Cl)c1 | -0.2 | -1.5 | 76.6 | nt | nt | nt | nt
N#Cc1ccc(-c2ccc([C@H]3[C@@H](CO)N4CCCCN(C(=O)Nc5ccc(F)cc5)C[C@@H]34)cc2)cc1 | nt | -1.1 | 99.5* | 111.5* | 63.2 | -7.7 | 15.4
C[C@@H]1CN([C@@H](C)CO)C(=O)c2cc(NC(=O)Cc3cn(C)c4ccccc34)ccc2O[C@H]1CN(C)Cc1ccc(C(F)(F)F)cc1 | -4.2 | 5.4 | 112.8* | 105.1* | -0.7 | 10.1 | ?
CN(C)CC#Cc1ccc([C@@H]2[C@@H](CO)N3CCCCN(C(=O)Nc4cc(F)ccc4F)C[C@H]23)cc1 | nt | 3.8 | 100.3* | ? | 44.6 | 7.9 | 28.1*
SMILES | IDH1 R132H inh | KDM4C inh | T cruzi growth-1 | T cruzi growth-2 | T cruzi growth-3 | 3T3 cytotox | NIH3T3 tox 2
COc1ccc(CN(C)C[C@H]2Oc3c(NC(=O)c4nc5ccccc5s4)cccc3C(=O)N([C@@H](C)CO)C[C@@H]2C)cc1 | 1.1 | -3.0 | 91.8 | nt | nt | nt | nt
CC(C)CC#Cc1ccc([C@@H]2[C@@H](CO)N3CCCCN(S(=O)(=O)c4ccc(F)cc4)C[C@@H]23)cc1 | nt | -0.9 | 104.9* | 108.2* | 72.0 | -3.1 | 89.1*
O=C(C[C@H]1CC[C@H]2[C@@H](COC[C@@H](O)CN2Cc2cc(F)ccc2F)O1)N[C@H]1CCN(Cc2ccccc2)C1 | nt | -1.3 | 157.6* | 85.6 | 51.8 | -12.6 | 3.2
C[C@H]1CCCCO[C@@H](CN(C)C(=O)Nc2ccc(C(F)(F)F)cc2)[C@@H](C)CN([C@@H](C)CO)C(=O)c2cc(NC(=O)c3ccncc3)ccc2O1 | 3.0 | -1.7 | 108.5* | 108.8* | 67.3 | 18.4 | ?
Cn1c(SCC(=O)Nc2ccc([N+](=O)[O-])cc2)nc2ccccc21 | -0.5 | nt | nt | nt | nt | nt | nt
C[C@@H]1CN([C@@H](C)CO)C(=O)c2cc(NC(=O)NC3CCCCC3)ccc2O[C@@H](C)CCCCO[C@@H]1CN(C)Cc1ccccc1 | nt | 17.4 | -69.1 | nt | nt | nt | nt
C[C@H]1CN([C@@H](C)CO)S(=O)(=O)c2ccc(C3=CCCCC3)cc2O[C@H]1CN(C)Cc1ccccc1 | -0.5 | 0.0 | 120.1* | 91.1 | 92.8 | 68.5* | 105.4*
COCC(=O)N1CCCCN2[C@@H](CO)[C@@H](c3ccc(-c4ccc(F)cc4)cc3)[C@@H]2C1 | nt | -0.9 | 79.4 | nt | nt | nt | nt
COc1ccc(Cl)cc1NC(=O)CN(c1ccc(Cl)c(C(F)(F)F)c1)S(C)(=O)=O | 0.5 | nt | nt | nt | nt | nt | nt
CCN1[C@@H]2Cn3c(ccc(/C=C/c4ccccc4)c3=O)[C@H]1[C@@H](C(=O)N1CCCCC1)[C@@H]2CO | nt | -1.8 | 169.5* | 13.6 | -41.0 | 10.1 | 45.1*
C/C=C/c1ccc2c(c1)O[C@H](CN(C)C(=O)Nc1ccc(F)cc1)[C@@H](C)CN([C@H](C)CO)S2(=O)=O | -0.8 | 2.6 | 38.6 | nt | nt | nt | nt
COc1ccc(OC)c(NC(=O)C(C)N(c2ccc(C)c(C)c2)S(C)(=O)=O)c1 (centres undefined) | -0.4 | nt | nt | nt | nt | nt | nt
NC(=O)COc1ccccc1/C=N/NC(=O)CCCCCC(=O)NO | -0.9 | nt | nt | nt | nt | nt | nt
C[C@@H]1CCCCO[C@@H](CN(C)C)[C@@H](C)CN([C@H](C)CO)C(=O)c2cc(NC(=O)CCCCCC(=O)Nc3ccccc3N)ccc2O1 | nt | 8.2 | nt | nt | nt | nt | nt
O=C1c2ccccc2C2=Nc3ccccc3SC(c3ccsc3)C12 (centres undefined) | 0.4 | nt | nt | nt | nt | nt | nt
COc1ccc(NC(=O)N2CCCCN3[C@@H](CO)[C@H](c4ccc(-c5ccccc5C)cc4)[C@@H]3C2)cc1 | nt | -2.0 | 102.3* | 101.2* | 65.6 | 24.9 | 103.7*

Screens (PubChem BioAssay)
